Data on 2 compounds can be found in publication PMC7134334 (Neuropharmacology, 2016).

The test system of experiment [1] is WT Kv3.1 channels and VSD chimeras (S1-S4, S1-S3a, S3b-S4). It is filed as cell-based. As to conditions: block calculated at depolarizing potentials of V1/2 +30 mV.
In experiment [2] the target is T1, Kv3.1 (Homo sapiens, UniProt P48547).
T1 sequence (P48547 1-511): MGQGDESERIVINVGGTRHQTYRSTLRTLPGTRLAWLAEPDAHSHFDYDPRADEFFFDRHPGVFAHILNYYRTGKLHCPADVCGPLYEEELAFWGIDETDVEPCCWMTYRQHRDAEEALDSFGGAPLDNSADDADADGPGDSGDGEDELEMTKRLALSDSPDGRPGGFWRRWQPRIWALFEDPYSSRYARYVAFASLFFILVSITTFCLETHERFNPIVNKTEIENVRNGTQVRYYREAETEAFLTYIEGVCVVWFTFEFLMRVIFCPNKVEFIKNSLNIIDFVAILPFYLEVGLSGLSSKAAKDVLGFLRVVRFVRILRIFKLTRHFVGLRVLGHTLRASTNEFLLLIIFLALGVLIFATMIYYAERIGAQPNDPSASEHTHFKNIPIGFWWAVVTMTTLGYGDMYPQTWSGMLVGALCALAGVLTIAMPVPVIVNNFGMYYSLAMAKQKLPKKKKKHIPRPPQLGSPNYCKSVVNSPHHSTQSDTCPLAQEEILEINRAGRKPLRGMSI
In words: Patch-clamp current inhibition by gambierol, WT Kv3.1 in Ltk− cells. It is filed as cell-based. As to conditions: read-out: IC50 (concentration that induces 50% current inhibition); WT Kv3.1 expressed in Ltk− cells; mean ± SEM. In short, it runs like this:
(§1)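 Ltk− mouse fibroblasts (DMEM, 10% horse serum) transiently PEI-transfected with 15–200 ng cDNA, recorded ~20–28 h later at 20–23 °C. Bath (mM): NaCl 130, KCl 4, CaCl2 1.8, MgCl2 1, HEPES 10, glucose 10, pH 7.35. Pipette: KCl 110, K4BAPTA 5, K2ATP 5, MgCl2 1, HEPES 10, pH 7.2. Fast-perfused, final DMSO ≤0.5%. Fraction of current left at +40 mV Hill-fitted for IC50. Cells with >5 mV voltage error excluded. Mean ± SEM over cells.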

Experiment [3] relates to Kv3.1_S1-S4_2.1. Kind of experiment: Patch-clamp current inhibition by gambierol, Kv3.1_S1-S4_2.1 chimera. It is filed as cell-based. The settings on record: read-out: IC50 (concentration that induces 50% current inhibition); Kv3.1_S1-S4_2.1 in Ltk− cells; n = 4. Put shortly:
as §1
In general terms: The patch-clamp technique gives a direct electrical read-out from membranes.

The test system of experiment [4] is Kv3.1_S1-S3a_2.1. In words: Patch-clamp current inhibition by gambierol, Kv3.1_S1-S3a_2.1 chimera. It is filed as cell-based. As to conditions: read-out: IC50 (concentration that induces 50% current inhibition); Kv3.1_S1-S3a_2.1 in Ltk− cells; n = 3. Put shortly:
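Ltk− mouse fibroblasts (DMEM, 10% horse serum) transiently PEI-transfected with channel cDNA and patch-clamped 20–28 h later at 20–23 °C. Bath (mM): NaCl 130, KCl 4, CaCl2 1.8, MgCl2 1, HEPES 10, glucose 10, pH 7.35; pipette KCl-based with BAPTA, ATP, pH 7.2. Toxin perfused from DMSO stock (final DMSO ≤0.5%). Remaining current at +40 mV Hill-fitted for IC50; mean ± SEM over cells.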

Experiment [5] has as its system Kv3.1_S3b-S4_2.1. In words: Patch-clamp current inhibition by gambierol, Kv3.1_S3b-S4_2.1 chimera. The experiment is classed as cell-based. As to conditions: read-out: IC50 (concentration that induces 50% current inhibition); Kv3.1_S3b-S4_2.1 in Ltk− cells; n = 4. Put shortly:
as §1

Experiment [6] deals with Kv2.1 V404T_S3b-S4_3.1. Kind of experiment: Patch-clamp current inhibition by gambierol, Kv2.1 V404T_S3b-S4_3.1 chimera. It is filed as cell-based. In short, it runs like this: as §1
In experiment [7] the target is T1, Kv3.1. The settings on record: ref Kopljar et al., 2013; cited from earlier work.

Bounds are passed on as bounds.

For the compound `O=C(NCC1CCCCN1)c1cc(OCC(F)(F)F)ccc1OCC(F)(F)F` (centres unmarked) [Flecainide], the “differences in IC50 values between WT channels and chimeras” value in experiment [1] was less than 2 fold.

For the compound `C=CC/C=C\C=C/[C@H]1O[C@H]2C[C@H]3O[C@H]4CC[C@H]5O[C@H]6C[C@@]7(C)O[C@@]8(C)[C@@H](O)C[C@H](CCCO)O[C@@H]8C[C@@H]7O[C@@H]6C[C@@H]5O[C@]4(C)C[C@]3(C)O[C@@H]2C=C[C@]1(C)O` [gambierol, Gambierol], the IC50 is 1.2 ± 0.2 nM in experiment [2]; 280 ± 40 nM in experiment [3]; 1.9 ± 0.2 nM in experiment [4]; 143 ± 28 nM in experiment [5]; 900 ± 41 nM in experiment [6] (read-out: IC50 (concentration that induces 50% current inhibition), Kv2.1 V404T_S3b-S4_3.1 in Ltk− cells, n = 3). For the same compound, in experiment [6] (Kv2.1 V404T_S3b-S4_3.1 vs previously reported Kv2.1 V404T value), the “fold difference compared to the Kv2.1 V404T mutant” value is reported as ~ 2 fold. Also, the “shift of the voltage dependence of activation to more positive potentials” value in experiment [7] is given as “more than +120 mV”.
